Where two headings read alike, the source gives them in different places.
Columns and labels:
[1] = system: patient-derived, primary human leukemia cells; assay: Human CAFC assay, patient-derived leukemia cells on MS-5 stroma; format: cell-based; conditions: lovastatin: treated 6 days, assessed at 5 weeks (2 weeks for FLT3-ITD)
In short: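 CD34-enriched cells from bone marrow/peripheral blood of AML patients (presentation or relapse) seeded on MS-5 mouse stroma (20,000/well, 96-well, plated 1 day earlier, 37°C/5% CO₂). Seeding density set for one cobblestone per control well at 5 weeks. Medium: α-MEM, 12.5% FCS, 12.5% horse serum, monothioglycerol, 1 µM hydrocortisone, 20 ng/ml human IL-3. Test compound added next day (0.2% DMSO final) for 6 days, then rinsed and refed; half media change at 3 weeks. Score: fraction of replicate wells with ≥6 tightly packed cells beneath stroma.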

[2] = system: dsRed+ LSCe cells and GFP+ HSPCs; assay: BMSC stromal pretreatment with admixed LSCe cells and HSPCs; format: cell-based, mouse; conditions: bone marrow stromal cells pretreated for 3 days
In short: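 Wild-type C57BL/6 BMSC monolayers (384-well) treated with test compound for 3 days at 33°C/5% CO₂, then rinsed twice with PBS. 1200 GFP⁺ HSPCs (UbiquitinC-GFP mice) and 1200 dsRed⁺ LSCe cells plated together onto them. 5 days later, wells imaged at 10x in dsRed and GFP channels; total cell area per channel per well quantified. Mean ± SEM of quadruplicates.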

[3] = system: OP9 or BMSC stromal cells; assay: Stromal toxicity screen; format: cell-based, mouse; conditions: stroma pretreatment
In short: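 OP9 (6,750/well) or primary BMSC (2,000/well) stromal cells plated in 384-well plates. After 24 h, test compound added at 8 concentrations; incubated 72 h at 37°C/5% CO₂. Viability read by CellTiter-Glo ATP luminescence. Toxicity called when mean signal fell 3 SD (BMSC) or 5 SD (OP9) below DMSO control at concentrations below 20 μM.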

[4] = system: human AML cell lines (U937, THP-1, NOMO-1, SKM-1, NB4, and OCI-AML3); assay: Human AML cell line viability screen; format: cell-based; conditions: for EC50: Homo sapiens
[5] = system: LSCe cells on pretreated OP9 stroma; assay: Stromal pretreatment screen; format: cell-based, mouse
[6] = system: LSCe cells; assay: Gene-expression profiling of LSCe cells with GSEA; format: cell-based, mouse; conditions: 5 μM, 6 hours, in suspension
In short: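 250,000 LSCe cells per sample exposed to test compound or DMSO (n = 5 and 2, respectively) for 6 h in suspension in IMDM, 10% FBS, 1% Pen-Strep. RNA extracted, amplified, and hybridized to Illumina MouseRef-8 v2.0 Expression BeadChips.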

[7] = system: normal HSPCs; assay: HSPC co-culture on primary bone marrow stromal cells; format: cell-based, mouse
In short: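 Normal mouse HSPCs (400 per well) were plated in 384-well format on primary CD105⁺ bone-marrow stromal cells and held at 33°C/5% CO₂. The stroma was isolated from GFP-transgenic or wild-type C57BL/6 mice by anti-CD105 magnetic-bead selection and grown 2–3 days at 33°C before use. Test compound was run at 8–12 concentrations in duplicate, with a cytotoxic control at 22 μM.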

[8] = system: LSCe cells; assay: LSCe cell co-culture cobblestone area; format: cell-based, mouse; conditions: for EC50: read-out: EC50 for LSCe cells in co-culture (cobblestone area formation), MLL-AF9 LSCe cells in co-culture with stroma; for selective inhibition of LSCe cells relative to normal HSPCs: co-culture; for validated hit from the screen: inhibits LSCe cells relative to normal HSPCs, no significant stromal toxicity
[9] = system: LSCe cells; assay: Limiting dilution syngeneic transplantation of ex vivo treated LSCe co-cultures; design: species or system mouse; conditions: 500 to 10,000 LSCe cells, 24-hour ex vivo exposure to 5 μM lovastatin in co-culture with BMSCs
[10] = system: LSCe cells and HSPCs; conditions: mixed cultures exposed ex vivo 48 hours to 5 μM lovastatin; relative to DMSO
[11] = system: murine AML cell lines; assay: Murine myeloid cell line viability; format: cell-based; conditions: Mus musculus, 72 h, read-out: EC50 against murine AML cell lines
[12] = system: normal HSPC (CD34+ cells from umbilical cord blood); assay: Human CAFC assay, normal CD34+ cord blood cells on MS-5 stroma; format: cell-based; conditions: treated 6 days, assessed at 5 weeks
[13] = system: dsRed+ LSCe cells and GFP+ HSPCs; assay: Admixed LSCe cells and HSPCs co-cultured with primary BMSCs, direct treatment; format: cell-based, mouse; conditions: 200 nM lovastatin, assessed 5 days later
In short: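 Primary BMSC monolayers from C57BL/6 mice plated in 384-well format. 3 days later, 800 dsRed⁺ LSCe cells and 1600 GFP⁺ HSPCs (UbiquitinC-GFP mice) added. Test compound or DMSO added 24 h later and incubated 5 days. Wells imaged in dsRed and GFP channels at 10x; total cell area per well quantified for each channel. Mean ± SEM of quadruplicates, two independent experiments.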

[14] = system: MOZ-TIF2 LSCe cells; assay: MOZ-TIF2 LSCe cell co-culture with BMSCs; format: cell-based; conditions: Mus musculus, BMSC, read-out: EC50, MOZ-TIF2 LSCe cells in co-culture
[15] = system: LSCe cells; assay: Mevalonate rescue of lovastatin treatment in LSCe/OP9 co-culture; format: cell-based, mouse; conditions: 2 mM mevalonate, 1 μM lovastatin, OP9 stroma
In short: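 GFP⁺ OP9 stroma (13,500 per well) was plated on gelatin-coated 96-well plates. After 24 h, 2,000 sorted mouse LSCe cells were added. About 24 h later, 2 mM mevalonolactone and/or 1 μM lovastatin were added together, at constant DMSO (0.2% final). After 3 days, medium was fully changed and reagents were re-added.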

[16] = system: FLT3-mutated AML; conditions: cited from earlier work
[17] = system: AML; conditions: phase 1 clinical trial in AML; cited from earlier work

Compound: CC1(C)C(C(=O)Nc2ccc(S(=O)(=O)c3ccc(NC(=O)C4C(C)(C)C4(C)C)cc3)cc2)C1(C)C [BRD7116]
- activity against patient-derived primary human leukemia cells (cobblestone area formation) [1]: showed activity
- relative inhibition of LSCe cells and HSPCs on pretreated stroma [2]: preferentially inhibited the LSCe cells compared to HSPCs
- stromal cell viability (CellTiter-Glo) [3]: without evidence of altered stromal cell viability
- inhibition of AML cell lines ([4]; at 20 μM): ~ 50%
- change in stromal morphology [5]: not accompanied by an obvious change in stromal morphology
- transcriptional changes (GSEA) [6]: induced transcriptional changes consistent with myeloid differentiation
- activity against normal HSPCs ([7]; co-cultured on primary BMSC stroma): limited activity
- EC50 [8]: 200 nM

Compound: CC(C)c1c(C(=O)Nc2ccccc2)c(-c2ccccc2)c(-c2ccc(F)cc2)n1CC[C@@H](O)C[C@@H](O)CC(=O)O [atorvastatin]
- selective inhibition of LSCe cells relative to normal HSPCs [8]: selectively inhibited LSCe cells relative to normal HSPCs

Compound: CC1=C(O)C(=O)C=C2C1=CC=C1[C@@]2(C)CC[C@@]2(C)[C@@H]3C[C@](C)(C(=O)O)CC[C@]3(C)CC[C@]12C [celastrol]
- validated hit from the screen [8]: among the 155 validated hits

Compound: COCc1c(C(C)C)nc(C(C)C)c(/C=C/[C@@H](O)C[C@@H](O)CC(=O)O)c1-c1ccc(F)cc1 [cerivastatin]
- selective inhibition of LSCe cells relative to normal HSPCs [8]: selectively inhibited LSCe cells relative to normal HSPCs

Compound: CC(C)n1c(/C=C/C(O)CC(O)CC(=O)O)c(-c2ccc(F)cc2)c2ccccc21 (centres unmarked) [fluvastatin]
- selective inhibition of LSCe cells relative to normal HSPCs [8]: selectively inhibited LSCe cells relative to normal HSPCs

Compound: CC[C@H](C)C(=O)O[C@H]1C[C@@H](C)C=C2C=C[C@H](C)[C@H](CC[C@@H]3C[C@@H](O)CC(=O)O3)[C@H]21 [lovastatin]
- activity against patient-derived primary human leukemia cells (cobblestone area formation) [1]: inhibited cobblestone area formation for all 6 patient-derived AML samples
- leukemia development after transplantation [9]: only one animal in the lovastatin group developed leukemia by 11.5 weeks
- survival of transplanted mice [10]: survived substantially longer
- EC50 [11]: > 2000 nM
- inhibition of normal HSPC cobblestone area formation [12]: no inhibition
- EC50 ([4]; read-out: EC50 against human AML cell lines): > 2000 nM
- relative inhibition of admixed LSCe cells and HSPCs [13]: selectively inhibited the dsRed^+ leukemia cells while sparing the GFP^+ HSPCs
- EC50 [14]: < 250 nM
- toxicity to normal HSPCs ([7]; concentrations as high as 20 μM, co-culture with BMSCs): no apparent toxicity
- EC50 [8]: ~200 nM

Compound: CC(O)(CCO)CC(=O)O (centres unmarked) [mevalonate]
- rescue of the anti-leukemia effects of lovastatin [15]: fully rescued

Compound: CCCCc1ccc2[nH]c(NC(=O)OC)nc2c1 [parbendazole]
- EC50 ([4]; read-out: EC50, AML cell line viability): < 625 nM

Compound: C=C1C(=O)O[C@H]2[C@H]1CC/C(C)=C/CC[C@@]1(C)O[C@@H]21 [parthenolide]
- validated hit from the screen [8]: among the 155 validated hits

Compound: CC[C@H](C)C(=O)O[C@H]1C[C@H](O)C=C2C=C[C@H](C)[C@H](CC[C@@H](O)C[C@@H](O)CC(=O)O)[C@H]21 [pravastatin]
- scoring in model of FLT3-mutated AML [16]: did not score
- anti-leukemia effect in patients [17]: preliminary evidence of an anti-leukemia effect
- scoring in LSCe co-culture assay [8]: did not score

Compound: CC(C)c1nc(N(C)S(C)(=O)=O)nc(-c2ccc(F)cc2)c1/C=C/[C@@H](O)C[C@@H](O)CC(=O)O [rosuvastatin]
- selective inhibition of LSCe cells relative to normal HSPCs [8]: selectively inhibited LSCe cells relative to normal HSPCs

Compound: CCC(C)(C)C(=O)O[C@H]1C[C@@H](C)C=C2C=C[C@H](C)[C@H](CC[C@@H]3C[C@@H](O)CC(=O)O3)[C@H]21 [simvastatin]
- selective inhibition of LSCe cells relative to normal HSPCs [8]: selectively inhibited LSCe cells relative to normal HSPCs

Compound: Cc1c(C)c2c(c(C)c1O)CCC(C)(COc1ccc(CC3SC(=O)NC3=O)cc1)O2 (centres unmarked) [troglitazone]
- sensitivity of AML cell lines ([4]; concentrations as high as 35 μM): none of the AML cell lines tested was sensitive
- change in stromal morphology [5]: dose-dependent adipocytic change in the stroma

Reference: PMC4009363 (Nature chemical biology, 2013)
